Data set [1] deals with Staphylococcus aureus. In words: Antibacterial activity against methicillin-resistant Staphylococcus aureus ATCC BAA-44 assessed as cell death at 50 to 500 nM incubated for 60 mins in dark followed by blue light illumination post compound washout. The class given is functional, organism-based. A digest of the protocol: (§1)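 Overnight BHI-grown stationary-phase bacteria in PBS pH 7.3 at ~2 × 10⁷ cells/mL, dark-incubated with PS at rt. Then centrifuged at 10000g for 5 min and washed three times in PBS before blue light (390−460 nm, 15.2 mW/cm², 13.5 J/cm²). Survival measured as cfu from serial dilutions plated in duplicate on BHI agar.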

The test system of data set [2] is Staphylococcus aureus. The data set can be described thus: Antibacterial activity against methicillin-resistant Staphylococcus aureus ATCC BAA-44 assessed as cell death at 10 nM incubated for 15 to 120 mins in dark followed by blue light illumination. The class given is functional, organism-based. A digest of the protocol:
(§2)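 Stationary-phase bacteria grown overnight in BHI at 37 °C, washed twice and resuspended in PBS pH 7.3 at ~2 × 10⁷ cells/mL. Dark incubation with PS at rt, unbound PS left in. Blue light (390−460 nm) at 15.2 mW/cm², 13.5 J/cm². Survivors counted as cfu from serial 10-fold dilutions plated in duplicate on BHI agar, 37 °C overnight. Dark, light-only and untreated controls.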

Data set [3] deals with Staphylococcus aureus. In words: Antibacterial activity against methicillin-resistant Staphylococcus aureus ATCC BAA-44 assessed as cell death at 10 nM incubated for 15 to 120 mins in dark followed by blue light illumination post compound washout. The class given is functional, organism-based. The procedure, abridged: as §1
Data set [4] concerns Staphylococcus aureus. The data set can be described thus: Antibacterial activity against methicillin-resistant Staphylococcus aureus ATCC BAA-44 assessed as cell death at 50 to 500 nM incubated for 60 mins in dark followed by blue light illumination. The class given is functional, organism-based. The procedure, abridged: as §2
The test system of data set [5] is Staphylococcus aureus. In words: Drug uptake in methicillin-resistant Staphylococcus aureus ATCC BAA-44 at 1.5 uM incubated for 60 mins in dark followed by flow cytometry. The class given is ADME, organism-based. The conditions noted are these: in vivo, 1 h. A digest of the protocol:
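Cells treated as for photoinactivation: 60 min dark incubation with PS, unwashed or after three PBS washings. Analysed by flow cytometry for cell-associated red fluorescence instead of being illuminated.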
(In flow cytometry, cells or beads pass a laser one at a time.)

The test system of data set [6] is Escherichia coli. The data set can be described thus: Drug uptake in Escherichia coli ATCC 25922 at 5 uM incubated for 60 mins in dark followed by flow cytometry. In kind it is ADME, organism-based. To be noted: in vivo, 1 h. The procedure, abridged:
(§3)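 Bacterial suspensions treated as for photoinactivation (5 μM, 60 min dark incubation at rt, either unwashed or washed three times with PBS) and then analysed for cell-associated red fluorescence by flow cytometry instead of being illuminated.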

Data set [7] has as its system Escherichia coli. In words: Antibacterial activity against Escherichia coli ATCC 25922 assessed as cell death after 60 mins in dark followed by blue light illumination. The class given is functional, organism-based. A digest of the protocol:
(§4)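 Dark incubation with PS at rt, then illumination either directly or after three PBS washes (10000g, 5 min). Survival by 10-fold serial dilution, duplicate plating on BHI agar, overnight colony count at 37 °C; dark, light-only and peptide-only controls.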

Data set [8] relates to Escherichia coli. In words: Drug uptake in Escherichia coli ATCC 25922 at 5 uM incubated for 60 mins in dark followed by flow cytometry post compound washout. The class given is ADME, organism-based. To be noted: in vivo, 1 h. A digest of the protocol: as §3
Data set [9] concerns Staphylococcus aureus. In words: Antibacterial activity against methicillin-resistant Staphylococcus aureus ATCC BAA-44 assessed as cell death at 0.5 uM incubated for 60 mins in dark followed by blue light illumination. The class given is functional, organism-based. A digest of the protocol:
as §2

For data set [10], the system named is Staphylococcus aureus. In words: Antibacterial activity against methicillin-resistant Staphylococcus aureus ATCC BAA-44 assessed as log reduction in cell survival at 0.5 uM incubated for 60 mins in dark followed by blue light illumination. In kind it is functional. A digest of the protocol: as §2
For data set [11], the system named is Staphylococcus aureus. The data set can be described thus: Antibacterial activity against methicillin-resistant Staphylococcus aureus ATCC BAA-44 assessed as cell death at 0.5 uM incubated for 15 to 120 mins in dark followed by blue light illumination. In kind it is functional, organism-based. The procedure, abridged:
as §2

In data set [12] the test system is Escherichia coli. In words: Antibacterial activity against Escherichia coli ATCC 25922 assessed as cell death at 10 uM incubated for 15 to 120 mins in dark followed by blue light illumination. In kind it is functional, organism-based. The procedure, abridged:
as §4

Data set [13] relates to Escherichia coli. The data set can be described thus: Antibacterial activity against Escherichia coli ATCC 25922 assessed as cell death at 15 uM incubated for 60 mins in dark followed by blue light illumination relative to control. The class given is functional. The procedure, abridged:
as §2

Data set [14] deals with Escherichia coli. In words: Antibacterial activity against Escherichia coli ATCC 25922 assessed as cell death at 10 uM incubated for 15 to 120 mins in dark followed by blue light illumination post compound washout. In kind it is functional, organism-based. The procedure, abridged: as §4
In data set [15] the test system is Staphylococcus aureus. The data set can be described thus: Antibacterial activity against methicillin-resistant Staphylococcus aureus ATCC BAA-44 assessed as cell death at 0.5 uM incubated for 60 mins in dark followed by blue light illumination post compound washout. In kind it is functional, organism-based. A digest of the protocol: as §1
For data set [16], the system named is Staphylococcus aureus. The data set can be described thus: Antibacterial activity against methicillin-resistant Staphylococcus aureus ATCC BAA-44 assessed as cell death at 0.5 uM incubated for 15 to 120 mins in dark followed by blue light illumination post compound washout. In kind it is functional, organism-based. The procedure, abridged: as §1
Data set [17] concerns Escherichia coli. The data set can be described thus: Antibacterial activity against Escherichia coli ATCC 25922 assessed as cell death at 1.5 to 15 uM incubated for 60 mins in dark followed by blue light illumination post compound washout. The class given is functional, organism-based. The procedure, abridged:
as §4

The test system of data set [18] is Escherichia coli. The data set can be described thus: Antibacterial activity against Escherichia coli ATCC 25922 assessed as cell death at 5 to 10 uM incubated for 60 mins in dark followed by blue light illumination. The class given is functional, organism-based. The procedure, abridged:
as §2

The subject of data set [19] is Escherichia coli. The data set can be described thus: Antibacterial activity against Escherichia coli ATCC 25922 assessed as cell death at 5 uM incubated for 15 to 120 mins in dark followed by blue light illumination post compound washout. In kind it is functional, organism-based. A digest of the protocol:
as §1

Data set [20] deals with Escherichia coli. In words: Antibacterial activity against Escherichia coli ATCC 25922 assessed as cell death at 5 uM incubated for 15 to 120 mins in dark followed by blue light illumination. In kind it is functional, organism-based. A digest of the protocol:
as §2

Data set [21] has as its system Escherichia coli. In words: Antibacterial activity against Escherichia coli ATCC 25922 assessed as log reduction at 10 uM incubated for 60 mins in dark followed by blue light illumination post compound washout relative to control. In kind it is functional, organism-based. A digest of the protocol: as §1
The test system of data set [22] is Staphylococcus aureus. In words: Antibacterial activity against methicillin-resistant Staphylococcus aureus ATCC BAA-44 assessed as cell death at 10 uM incubated for 15 to 120 mins in dark followed by red light illumination post compound washout. In kind it is functional, organism-based. The procedure, abridged: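 After dark incubation with PS in PBS at rt, cells pelleted at 10000g for 5 min and washed three times with PBS. Red light (600−750 nm, 40 mW/cm², 36 J/cm²). Surviving cfu counted on BHI agar plated in duplicate.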

Data set [23] deals with Staphylococcus aureus. In words: Antibacterial activity against methicillin-resistant Staphylococcus aureus ATCC BAA-44 assessed as cell death at 10 uM incubated for 15 to 120 mins in dark followed by red light illumination. The class given is functional, organism-based. A digest of the protocol:
(§5)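 Cells incubated with PS in the dark at rt in PBS pH 7.3 (~2 × 10⁷ cells/mL), unbound PS not removed. Red light (600−750 nm) delivered from above at 40 mW/cm², total 36 J/cm². Viability read as cfu after 10-fold serial dilution, duplicate plating on BHI agar, overnight at 37 °C.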

For data set [24], the system named is Escherichia coli. The data set can be described thus: Antibacterial activity against Escherichia coli ATCC 25922 assessed as cell death after 60 mins in dark followed by red light illumination. The class given is functional, organism-based. The procedure, abridged: as §4
Data set [25] has as its system Staphylococcus aureus. In words: Antibacterial activity against methicillin-resistant Staphylococcus aureus ATCC BAA-44 assessed as cell death at 1.5 to 15 uM incubated for 60 mins in dark followed by red light illumination. The class given is functional, organism-based. The procedure, abridged:
as §5

Data set [26] concerns Escherichia coli. The data set can be described thus: Antibacterial activity against Escherichia coli ATCC 25922 assessed as cell death at 10 uM incubated for 60 mins in dark followed by blue light illumination post compound washout. The class given is functional, organism-based. The procedure, abridged: as §4

Structures are written as SMILES. Calls of active or inactive are those of the source. The calls are words filed in the database; no cut-off is given here. Residues, ends and D or L forms follow the SMILES beside them. *: point of attachment. Benzoyl(4-TriPhPorphyrinyl) = O=C(c1ccc(-c2c3nc(c(-c4ccccc4)c4ccc([nH]4)c(-c4ccccc4)c4nc(c(-c5ccccc5)c5ccc2[nH]5)C=C4)C=C3)cc1)*

Turning to `O=C(O)c1ccc(-c2c3nc(c(-c4ccccc4)c4ccc([nH]4)c(-c4ccccc4)c4nc(c(-c5ccccc5)c5ccc2[nH]5)C=C4)C=C3)cc1`, the outcome in the data set on Staphylococcus aureus [1], in the data set on Staphylococcus aureus [2], in the data set with Staphylococcus aureus [3], with Staphylococcus aureus [4] and in the data set with Staphylococcus aureus [9] was Active. Also, the Drug uptake entry was “Active” in the data set with Staphylococcus aureus [5], “Not Active” with Escherichia coli [6] and “Not Active” in the data set on Escherichia coli [8]. Further, the result with Escherichia coli [7] was inactive.

As to `CC(C)C[C@H](NC(=O)[C@H](CCCNC(=N)N)NC(=O)[C@@H]1CCCN1C(=O)[C@H](Cc1cnc[nH]1)NC(=O)[C@@H]1CCCN1C(=O)[C@@H]1CCCN1C(=O)[C@H](CCCNC(=N)N)NC(=O)[C@@H]1CCCN1C(=O)CNC(=O)c1ccc(-c2c3nc(c(-c4ccccc4)c4ccc([nH]4)c(-c4ccccc4)c4nc(c(-c5ccccc5)c5ccc2[nH]5)C=C4)C=C3)cc1)C(=O)O` ({Benzoyl(4-TriPhPorphyrinyl)}-GPRPPHPRL-OH), the FC in the data set on Staphylococcus aureus [10] is reported as 3. The result with Staphylococcus aureus [11], with Escherichia coli [12], in the data set with Escherichia coli [14], in the data set with Staphylococcus aureus [15], with Staphylococcus aureus [16] and with Escherichia coli [17] was Active. For the same molecule, the “fold change (FC)” value with Escherichia coli [13] worked out at 4. The Drug uptake entry in the data set with Staphylococcus aureus [5] and in the data set on Escherichia coli [6] was “Active” throughout. Besides, the Activity result with Escherichia coli [7] was “Dose-dependent effect”.

Turning to `C[n+]1ccc(-c2c3nc(c(-c4cc[n+](C)cc4)c4ccc([nH]4)c(-c4ccc(C(=O)O)cc4)c4ccc([nH]4)c(-c4cc[n+](C)cc4)c4nc2C=C4)C=C3)cc1`, the result in the data set with Staphylococcus aureus [1] and with Escherichia coli [21] was inactive. Also, the result in the data set with Staphylococcus aureus [11], in the data set on Escherichia coli [18], in the data set on Escherichia coli [19], in the data set on Escherichia coli [20], in the data set on Staphylococcus aureus [4] and in the data set with Staphylococcus aureus [16] was Active. The outcome in the data set with Staphylococcus aureus [9] and with Escherichia coli [17] was Active. Besides, the Drug uptake result in the data set on Staphylococcus aureus [5] and with Escherichia coli [6] was “Not Active” throughout. For the same molecule, the Activity result in the data set with Escherichia coli [7] was “Dose-dependent effect”.

With `COC(=O)CCCC(=O)Nc1cc2[nH]c(cc2-c2ccccc2)c2nc(ccc3[nH]c(cc3-c3ccccc3)c3nc1C(c1ccccc1)=C3)C(c1ccccc1)=C2`, the outcome in the data set on Staphylococcus aureus [22], in the data set on Staphylococcus aureus [23] and with Staphylococcus aureus [25] was Active. In addition, the result with Escherichia coli [24] was inactive.

`CC[C@H](C)[C@H](NC(=O)[C@H](Cc1ccc(O)cc1)NC(=O)[C@@H](NC(=O)[C@@H]1CCCN1C(=O)[C@H](CCCNC(=N)N)NC(=O)[C@H](CC(N)=O)NC(=O)[C@H](CC(N)=O)NC(=O)CNC(=O)c1ccc(-c2c3nc(c(-c4ccccc4)c4ccc([nH]4)c(-c4ccccc4)c4nc(c(-c5ccccc5)c5ccc2[nH]5)C=C4)C=C3)cc1)C(C)C)C(=O)N1CCC[C@H]1C(=O)N[C@@H](CCC(N)=O)C(=O)N1CCC[C@H]1C(=O)N[C@@H](CCCNC(=N)N)C(=O)N1CCC[C@H]1C(=O)N1CCC[C@H]1C(=O)N[C@@H](Cc1cnc[nH]1)C(=O)N1CCC[C@H]1C(=O)N[C@@H](CCCNC(=N)N)C(=O)N[C@@H](CC(C)C)C(=O)O` ({Benzoyl(4-TriPhPorphyrinyl)}-GNNRPVYIPQPRPPHPRL-OH): in the data set on Staphylococcus aureus [10], the FC was found to be 3. Moreover, the result in the data set with Staphylococcus aureus [11], with Escherichia coli [12], in the data set on Escherichia coli [14], with Staphylococcus aureus [15], in the data set with Escherichia coli [26] and in the data set on Staphylococcus aureus [16] was Active. The outcome in the data set on Escherichia coli [17] was Active. The “fold change (FC)” value in the data set with Escherichia coli [13] worked out at 4. The Drug uptake result in the data set on Staphylococcus aureus [5] and in the data set on Escherichia coli [6] was “Active” in each case. For the same molecule, in the data set on Escherichia coli [7], the Activity result was “Dose-dependent effect”.
